Sampled rows, rich in hits. Any-hit rate of the full collection: about 2%.
ZTA counter: blocks Epstein-Barr virus ZTA, an EBNA-1 counter-screen; P03206; ZTA-DNA binding, fluorescence polarization; inhibition, % at 11 µM; 320,000 compounds, 0.15% hits; AID 2234; in the data active means inhibition above about 33%
EBNA-1 inhibitor: EBNA-1 DNA-binding inhibitors, primary screen, biochemical, fluorescence polarization; inhibition, % at 14.8 µM; 300,000 compounds, 0.34% hits; in the data active means inhibition above about 28%
HCV NS3 hel inh: inhibitors of HCV NS3 helicase, primary screen, biochemical, Cy5 molecular beacon fluorescence. NS3 helicase DNA unwinding. AID 1800, 2009. 290,000 compounds, 0.56% hits. Hepatitis C virus NS3 helicase. inhibition, % at 10.9 µM;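 active means inhibition above the mean of all tested compounds plus 3 SD, set per campaign, cut at about 35% in these data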
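Test system: hepatitis C virus NS3 helicase domain fragment enzyme. Also added: annealed dual-labelled DNA beacon duplex, ATP-started. Timing: 60 min unwinding reaction at 25 °C after ATP addition. Technique: Cy5 fluorescence. Measure: % inhibition of unwinding.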
GPR7 antagonist: GPR7 receptor antagonists, primary screen, cell-based, fluorescence, single concentration; GPR7-expressing cells, fluorescence antagonist assay; 290,000 compounds, 1.1% hits; inhibition, % at 4.4 µM; Neuropeptides B/W receptor type 1 (Homo sapiens), P48145; in the data active means inhibition above about 16%, passing the limit was not always enough;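 further: cells stimulated with the agonist NPW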
Target sequence (P48145 whole entry, looked up): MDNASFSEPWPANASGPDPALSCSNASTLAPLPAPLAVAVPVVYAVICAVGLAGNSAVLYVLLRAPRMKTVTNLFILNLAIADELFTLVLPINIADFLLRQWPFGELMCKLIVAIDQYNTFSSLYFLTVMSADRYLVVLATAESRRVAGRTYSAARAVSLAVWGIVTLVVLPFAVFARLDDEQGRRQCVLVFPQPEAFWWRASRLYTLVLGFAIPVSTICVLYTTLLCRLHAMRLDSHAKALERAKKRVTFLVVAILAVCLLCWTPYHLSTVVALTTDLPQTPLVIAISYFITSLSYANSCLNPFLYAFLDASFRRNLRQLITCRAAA
FID counter: compounds displacing fluorescent DNA intercalator, primary screen, artefact control for HCV NS3 helicase inhibitor project, biochemical, FID fluorescence; 290,000 compounds, 0.17% hits; AID 1845, 2009; inhibition, % at 7.9 µM; DNA fluorescent intercalator displacement; in the data active means inhibition above about 37%;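 further: higher means more ethidium bromide displaced from hairpin DNA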
GPR7 antag cf: GPR7 receptor antagonists, confirmation, cell-based, fluorescence, single concentration; 2,400 compounds, 52% hits; GPR7-expressing cells, calcium fluorescence antagonist mode; inhibition, % at 4.4 µM; AID 1952, 2009; shares compounds with GPR7 antagonist; in the data active means inhibition above about 24%;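 further: stimulated with the GPR7 agonist NPW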
MCHR1 antag: MCHR1 antagonists in cells, counter-screen for GPR7 antagonist project, cell-based, fluorescence, human; shares compounds with GPR7 antagonist; MCHR1-expressing cells, fluorescence antagonist assay; inhibition, % at 4.4 µM; 2,400 compounds, 62% hits; in the data active means inhibition above about 22%
Of the large screens only hits and unclear results are named; the others gave an inactive call (follow-up assays come after a bar, where shown).

CN(C)CCNC(=O)c1ccc(COc2ccc(Cl)cc2Cl)cc1	GPR7 antagonist 30.0 | GPR7 antag cf 40.1 | MCHR1 antag 51.6
Cc1c(Cl)ccc2c1NC(=O)[C@]21N[C@@H](Cc2ccccc2)[C@H]2C(=O)N(c3ccc(F)cc3)C(=O)[C@H]21	GPR7 antagonist 36 | GPR7 antag cf 67 | MCHR1 antag 69
COc1cc2nc(N(CCCN(C)C)C(=O)c3ccc(C(=O)c4ccccc4)cc3)sc2cc1OC	none (no result: HCV NS3 hel inh, GPR7 antagonist, FID counter)
CCOC(=O)c1cccc(NC(=O)COc2ccc([N+](=O)[O-])cc2)c1	none
CCC(C)(C)n1nnnc1C(c1ccc(OC)c(OC)c1)N1CCN(c2cccc(OC)c2)CC1 (stereo unspecified)	none
c1ccc(-c2ccc(CN3CCSCC3)cc2)cc1	GPR7 antagonist 24 | GPR7 antag cf inactive | MCHR1 antag inactive
COCCNC(=S)Nc1ccc(S(=O)(=O)Nc2ncccn2)cc1	GPR7 antagonist 25 | GPR7 antag cf inactive | MCHR1 antag inactive
O=C(N/N=C/c1cc(Br)c(O)c(Br)c1)c1cc2c(ccc3ccccc32)o1	none (no result: ZTA counter, EBNA-1 inhibitor)
COc1ccc(Cc2nc3ccc(C(=O)NCCc4ccccn4)cc3o2)cc1OC	GPR7 antagonist 22 | GPR7 antag cf inactive | MCHR1 antag inactive
CC1CCN(CCOCCOc2ccc(Br)cc2Cl)CC1	GPR7 antagonist 29 | GPR7 antag cf 32 | MCHR1 antag 37
Cc1ccccc1CC1(CO)CCCN(C(=O)c2cc(Cl)ccc2F)C1 (stereo unspecified)	none (no result: GPR7 antagonist) | MCHR1 antag inactive
COc1ccc(C)cc1NC(=O)c1ccc(N(C)S(C)(=O)=O)cc1	GPR7 antagonist 31 | GPR7 antag cf inactive | MCHR1 antag inactive
COc1ccc(Cl)cc1S(=O)(=O)N(C)CC(=O)NCc1ccccn1	none
COc1ccc(OC)c(C2C(C#N)=C(N)Oc3cc(N)ccc32)c1 (stereo unspecified)	none
CC(C)[C@H](NC(=O)c1ccc(F)cc1)C(=O)N(C)Cc1cccs1	none (no result: EBNA-1 inhibitor, HCV NS3 hel inh, GPR7 antagonist, FID counter)
CCc1cc(=O)oc2cc(C)cc(OC(C)C(=O)NC(Cc3c[nH]c4ccc(O)cc34)C(=O)O)c12 (stereo unspecified)	none
CCN(CC)CCN1C(=O)/C(=C\c2ccc(Cl)c([N+](=O)[O-])c2)SC1=Nc1ccc(OC)cc1	GPR7 antagonist 46 | GPR7 antag cf 75 | MCHR1 antag 60
CC(=O)c1cccc(NC(=O)CCc2nc3sc4c(c3c(=O)[nH]2)CCCC4)c1	none (no result: HCV NS3 hel inh, GPR7 antagonist, FID counter)
COCCSc1ccccc1C(=O)Nc1ccncc1	GPR7 antagonist 57 | GPR7 antag cf inactive | MCHR1 antag inactive
COc1cccc(CNC(=O)CN2C(=O)CCSc3ccc(S(=O)(=O)N4CCCC4)cc32)c1	none
Cc1ccc(NC(=O)CSc2ncnc3ccccc23)cc1S(=O)(=O)N1CCCCC1	GPR7 antagonist 23 | GPR7 antag cf 58 | MCHR1 antag 63
O=S(=O)(c1ccc(OCC(O)CN2CCN(c3ccccc3)CC2)cc1)N1CCOCC1 (stereo unspecified)	GPR7 antagonist 25.2 | GPR7 antag cf inactive | MCHR1 antag inactive
O=c1c2ccc([N+](=O)[O-])cc2ncn1CCOc1ccc(Cl)cc1	GPR7 antagonist 26 | GPR7 antag cf 44 | MCHR1 antag 62
Cc1cc(C)nc(NS(=O)(=O)c2ccc(NC(=O)c3ccc(S(=O)(=O)N(C)C)cc3)cc2)n1	none
Cc1ccc(CN2CCC(n3nccc3NC(=O)c3ccccc3C)CC2)o1	none
CC(=O)c1ccc(S(=O)(=O)N(C)CCCC(=O)N(C)Cc2c(F)cccc2Cl)cc1	none
Cc1ccc2c(c1)c1c3n2CCN(CC(N)=O)C3CCC1 (stereo unspecified)	none
CCN1/C(=C/C=C/c2oc3ccc4ccccc4c3[n+]2CC)Oc2ccc3ccccc3c21	EBNA-1 inhibitor 29, GPR7 antagonist 45 | GPR7 antag cf 55 | MCHR1 antag 58
c1ccc(-c2ccc(-c3ccncn3)cc2)cc1	none (no result: HCV NS3 hel inh, GPR7 antagonist, FID counter)
CCCCCCCC(=O)Oc1ccc(C(=O)Nc2cc(C)on2)cc1	none
